Only some compounds are listed: those with a hit (about 2.2% of all), similar ones and a draw of the others.
BaF3 tox: counter-screen for JAK2V617F inhibitors: parental Ba/F3 viability inhibitors; CellTiter-Glo ATP luminescence; inhibition, % at 5.6 µM; actives 1.1% (n = 220,000);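 active = inhibition above a per-campaign cutoff, the mean inhibition of all tested compounds plus 3 SD, cut at about 27% in these data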;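 also: 0% = DMSO wells and 100% = JAK Inhibitor I control wells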
b-catenin transl: beta-catenin nuclear translocation modulation. HeLa beta-catenin nuclear translocation, immunofluorescence imaging. nuclear translocation activity, % at 5 µM. actives 0.3% (n = 190,000). AID 1665;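 active = nuclear translocation activity above 50% at 5 µM, with a well cell count of 50 or more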;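 also: per-cell ratio of nuclear to cytoplasmic median beta-catenin stain intensity; plate controls were DMSO negative control for no effect and GSK-3 inhibitor IX positive control for full effect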
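Test system: human HeLa cells, native beta-catenin. Compound dosing: 5 µM primary single dose, 0.1% DMSO, 0.02–20 µM confirmation series. Incubation: compound exposure 24 h at 37°C. Detection: beta-catenin immunostaining with DAPI counterstain, 20x imaging, 6 fields/well. Read-out basis: Nuclear/cytoplasmic beta-catenin signal ratio, % activation.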
IEC-6 cytotox: IEC-6 cytotoxicity, counter-screen for KLF5 inhibitors; luminescence viability; inhibition, % at 5 µM; actives 0.78% (n = 290,000); in the data active = inhibition above about 22%;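 also: 0% = plate median of test compound wells and 100% = cytotoxic reference compound wells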
APP 5UTR inh: APP translation inhibition; inhibition, % at 2 µM; SH-SY5Y APP 5'UTR-luciferase reporter, luminescence; actives 0.82% (n = 190,000); AID 1285;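 active = inhibition above a set limit, derived from the sample mean plus 3 SD, cut at about 45% in these data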
Ba/F3 V617F tox: reduce viability of Ba/F3 cells dependent on JAK2V617F; actives 1.1% (n = 220,000); AID 1446; inhibition, % at 5.6 µM; Ba/F3 EpoR-JAK2V617F viability, ATP luminescence;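 active = inhibition above the campaign mean plus 3 SD over all tested compounds, cut at about 24% in these data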;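 also: cytokine-independent growth of Ba/F3 cells driven by EpoR plus mutant JAK2; 0% = DMSO-treated cells and 100% = JAK inhibitor I control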
MT stabilizer: stabilizes microtubules in HeLa cells. actives 0.83% (n = 200,000). % tubulin-high responders, % at 10 µM. HeLa tubulin immunostaining HCS, 24 h; share of cells brighter than vehicle mean+2SD;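 active = plate Z-score above 3 for both tubulin-high and condensed-nucleus cell shares, with cell loss under 80%, at 10 µM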;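 also: anti alpha tubulin signal scored within the nucleus-defined area of each cell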
* marks the source's active call; other numbers are inactive results; . = not tested or not shown; ! = a repeat was not active.

SMILES | BaF3 tox | b-catenin transl | IEC-6 cytotox | APP 5UTR inh | Ba/F3 V617F tox | MT stabilizer
CCCCC(=NCCc1c(C)[nH]c2ccc(OC)cc12)C1=C(O)CC(c2ccccc2)CC1=O (centres undefined) | 4 | 17 | 1 | 78* | -3 | 17*
N#CC1=C(N)OC2=C(CCc3ccccc32)C1c1ccccc1Cl (centres undefined) | 9 | 12 | -1 | 94* | 5 | 18*
C#CC[N+](C)(C)C(C#Cc1ccccc1)CC=C (centres undefined) | 48* | -2 | 1 | -3 | 26* | 4
COc1ccc(C(=O)N2CCN(c3cccc(Cl)c3)CC2)c(OC)c1 | 8 | . | 9 | -11 | 1 | 44*
Cc1ccc(S(=O)(=O)Nc2ccc3nc(C)sc3c2)cc1 | 39* | -3 | 5 | 13 | 34* | 4
COc1cc(NCc2ccccc2O)c2ncccc2c1 | 2 | 0 | 7 | . | -1 | .
CCn1c(SC)nnc1-c1sc2cc(Cl)ccc2c1Cl | 40* | . | 0 | -5 | 2 | 3
CCOC(=O)c1ccc2c(c1)n(CC)c(/C=C/N(C)c1ccccc1)[n+]2CC | 66* | -1 | -2 | 4 | 73* | 4
Cc1cc(S(=O)(=O)NCc2ccncc2)c(C)cc1Br | . | . | 13 | . | . | .
O=C(Nc1ccccc1)N1CCC(c2nc(-c3ccc(S(=O)(=O)N4CCOCC4)cc3)no2)CC1 | 9 | -2 | 0 | 8 | -4 | 26*
O=C1C(Cl)=C(Nc2ccccc2)C(=O)c2ccccc21 | 4 | -3 | -3 | 96* | -2 | 4
COC(=O)c1sc(-c2ccc(C(C)(C)C)cc2)cc1NC(=O)CSCC(=O)O | 2 | 2 | -1 | . | 1 | .
Cc1sc(-n2c(C)cc(/C=C3\SC(=S)NC3=O)c2C)c(C#N)c1C | 4 | 80* | -4 | 11 | 2 | 18
CC[C@H](C)C(=O)O[C@H]1CCC=C2C=C[C@H](C)[C@H](CC[C@@H]3C[C@@H](O)CC(=O)O3)[C@H]21 | 27*! | -1 | 3 | 5 | 62* | 10
O=C(Nc1ccc(NC(=O)c2cc3ccccc3o2)cc1)c1ccc2c(c1)OCCO2 | 7 | 0 | -3 | 67* | 1 | 2
COc1cccc(-c2nc(NCc3ccccc3)c3ccccc3n2)c1O | . | . | 6 | . | . | .
COc1ccc2nc(C)cc(SCC(=O)N/N=C/c3cccc4ccccc34)c2c1 | 3 | 77* | 2 | -15 | 4 | 41
c1cn(CCCNC2=NCCCCC2)cn1 | 91* | -7 | 2 | -8 | 2 | 1
Cc1ccc(C(=O)c2cc([N+](=O)[O-])ccc2N2CCOCC2)cc1 | 5 | 8 | 2 | 93* | 5 | 18*
Cc1nn(-c2ccccc2)c2c1c(C)c(CCC(=O)N1CCOCC1)c(=O)n2C | . | . | 4 | . | . | .
CCCCOC(=O)C[N+](C)(C)CCOC1CC2CCC1(C)C2(C)C (centres undefined) | 58* | -2 | 2 | -24 | 54* | 4
O=C(Nc1ccccc1C(=O)NCc1cccnc1)c1ccc(Cl)cc1Cl | 12 | 0 | -6 | -29 | 2 | 2
O=C(NC(CC(=O)N1CCCC(C(F)(F)F)C1)c1ccccc1)c1ccccc1Cl (centres undefined) | . | . | -4 | . | . | .
CCOc1ccc(N(C(=O)c2cnccn2)C(C(=O)NC2CCCCC2)c2ccc(O)cc2)cc1 (centres undefined) | 7 | 0 | -4 | -13 | -2 | 3
COc1ccc(CCNc2c(C)c(C)nc3ncnn23)cc1 | 58* | 15 | 19 | 5 | 51* | 30*
SMILES | BaF3 tox | b-catenin transl | IEC-6 cytotox | APP 5UTR inh | Ba/F3 V617F tox | MT stabilizer
COc1ccc(OCC(=O)Nc2ccc3c(c2)OCO3)cc1 | . | . | 0 | . | . | .
CCS(=O)(=O)N1CCC(C(=O)Oc2ccc(Cl)cc2)CC1 | . | . | -9 | . | . | .
O=C(Cn1nc(-c2ccccc2)c2ccccc2c1=O)Nc1ccc(O)cc1 | -5 | 1 | -1 | . | -2 | .
CC(c1ccccn1)N(C)C(=O)c1ccc2nc(Cc3ccccc3F)oc2c1 (centres undefined) | . | . | -4 | . | . | .
Cc1cc(C)n(-c2nc(Nc3ccccc3)nc(-n3nc(C)cc3C)n2)n1 | 2 | -2 | -2 | 2 | -1 | 2
COc1ccc(/C=N/NC(=O)c2cccnc2)cc1CSc1ccccn1 | -2 | 65* | 12 | . | 1 | .
